# Measurements collected from several papers.
# Each line is one published result; the experiments were not run side by side.
# Organism: Staphylococcus aureus
# Read-out: microbial growth
SMILES,test,system,conditions,inhibition zone [mm]
COc1cc(C=CC(=O)CC(c2ccc(N(C)C)cc2)n2ccnc2)ccc1O (centres unmarked),disc diffusion,ATCC29213,500 µg/mL,10.7
CC(=O)C1=C(C)N2NC(C)(c3ccccc3O)N(C(C)C(=O)O)C2=NC1c1ccc(Cl)cc1 (centres unmarked),,ATCC25923,"15 µg/mL, 24 h",17
CC(C)Cc1nn(-c2nc3ccc(Cl)cc3s2)c2c1C(=O)c1ccccc1-2,well diffusion,NCIM5021,1000 µg/mL,11
CCOC(=O)C1=C(C)N2NC(c3ccccc3O)N(C(Cc3c[nH]c4ccccc34)C(=O)O)C2=NC1c1ccc(Cl)cc1 (centres unmarked),,ATCC25923,"15 µg/mL, 24 h",33
CC(C)Cc1nn(-c2nc3ccc(Br)cc3s2)c2c1C(=O)c1ccccc1-2,well diffusion,NCIM5021,125 µg/mL,11
CC(=O)C1=C(C)N2NC(c3ccccc3O)N(C(Cc3c[nH]c4ccccc34)C(=O)O)C2=NC1c1ccc(Cl)cc1 (centres unmarked),,ATCC25923,"10 µg/mL, 24 h",19
CC1(C)S[C@@H]2[C@H](NC(=O)[C@H](N)c3ccc(O)cc3)C(=O)N2[C@H]1C(=O)O,disc diffusion,ATCC29213,500 µg/mL,10.8
[H]/N=C(/N)N[C@H]1[C@H](O)[C@@H](O)[C@H](O[C@@H]2O[C@@H](C)[C@](O)(C=O)[C@H]2O[C@@H]2O[C@@H](CO)[C@H](O)[C@@H](O)[C@@H]2NC)[C@@H](N/C(N)=N\[H])[C@@H]1O,well diffusion,NCIM5021,125 µg/mL,20
CC[C@H]1OC(=O)[C@H](C)[C@@H](O[C@H]2C[C@@](C)(OC)[C@@H](O)[C@H](C)O2)[C@H](C)[C@@H](O[C@@H]2O[C@H](C)C[C@H](N(C)C)[C@H]2O)[C@](C)(O)C[C@@H](C)/C(=N\OCOCCOC)[C@H](C)[C@@H](O)[C@]1(C)O,disc diffusion,ATCC6538,"20000 µg/mL, 24 h",20
CC(C)c1nn(-c2nc3ccccc3s2)c2c1C(=O)c1ccccc1-2,well diffusion,NCIM5021,125 µg/mL,10
O=C(O)c1cn(C2CC2)c2cc(N3CCNCC3)c(F)cc2c1=O,disc diffusion,,"100 µg/mL, 24 h",24
Cc1nn(-c2nc3ccccc3s2)c2c1C(=O)c1ccccc1-2,well diffusion,NCIM5021,1000 µg/mL,11
CC(C(=O)O)N1c2nc(-c3ccc(Cl)cc3)c(C#N)c(=O)n2NC1c1ccccc1O (centres unmarked),,ATCC25923,"10 µg/mL, 24 h",14
Cc1cc(N)c2ccccc2[n+]1CCCCCCCCCC[n+]1c(C)cc(N)c2ccccc21,disc diffusion,,50 µg/disc,9
CN[C@H](CC(C)C)C(=O)N[C@H]1C(=O)N[C@@H](CC(N)=O)C(=O)N[C@H]2C(=O)N[C@H]3C(=O)N[C@H](C(=O)N[C@H](C(=O)O)c4cc(O)cc(O)c4-c4cc3ccc4O)[C@H](O)c3ccc(c(Cl)c3)Oc3cc2cc(c3O[C@@H]2O[C@H](CO)[C@@H](O)[C@H](O)[C@H]2O[C@H]2C[C@](C)(N)[C@H](O)[C@H](C)O2)Oc2ccc(cc2Cl)[C@H]1O,disc diffusion,ATCC29213,"31.2 µg/disc, 24 h",18
COc1cc(C=CC(=O)CC(c2ccc([N+](=O)[O-])cc2)n2ccnc2)ccc1O (centres unmarked),disc diffusion,ATCC29213,500 µg/mL,7
N#Cc1c(-c2ccc(Cl)cc2)nc2n(c1=O)NC(c1ccccc1O)N2C(Cc1c[nH]c2ccccc12)C(=O)O (centres unmarked),,ATCC25923,"15 µg/mL, 24 h",32
Cc1ccc2nc(-n3nc(CC(C)C)c4c3-c3ccccc3C4=O)sc2c1,well diffusion,NCIM5021,500 µg/mL,11
CC(C(=O)O)N1C2=NC(c3ccc(Cl)cc3)C3=C(OC(C)(C)OC3=O)N2NC1(C)c1ccccc1O (centres unmarked),,ATCC25923,"15 µg/mL, 24 h",24
COc1cc(C=Cc2cc(-c3ccc(N(C)C)cc3)nc(O)n2)ccc1O,disc diffusion,ATCC29213,500 µg/mL,6.33
